# Laboratory results from publication PMC3931004 (The Biochemical journal, 2013).
# Assays:
# PBD1 of PPIP5K1 = target: T1, PBD1 of PPIP5K1 (Homo sapiens, UniProt Q6PFW1); experiment: SPR ligand competition: PBD1 binding to vesicular PtdIns; details: for fold lower affinity for PBD1 than InsP6 and 5-InsP7: from IC50 values
# T1 sequence (Q6PFW1 382-917): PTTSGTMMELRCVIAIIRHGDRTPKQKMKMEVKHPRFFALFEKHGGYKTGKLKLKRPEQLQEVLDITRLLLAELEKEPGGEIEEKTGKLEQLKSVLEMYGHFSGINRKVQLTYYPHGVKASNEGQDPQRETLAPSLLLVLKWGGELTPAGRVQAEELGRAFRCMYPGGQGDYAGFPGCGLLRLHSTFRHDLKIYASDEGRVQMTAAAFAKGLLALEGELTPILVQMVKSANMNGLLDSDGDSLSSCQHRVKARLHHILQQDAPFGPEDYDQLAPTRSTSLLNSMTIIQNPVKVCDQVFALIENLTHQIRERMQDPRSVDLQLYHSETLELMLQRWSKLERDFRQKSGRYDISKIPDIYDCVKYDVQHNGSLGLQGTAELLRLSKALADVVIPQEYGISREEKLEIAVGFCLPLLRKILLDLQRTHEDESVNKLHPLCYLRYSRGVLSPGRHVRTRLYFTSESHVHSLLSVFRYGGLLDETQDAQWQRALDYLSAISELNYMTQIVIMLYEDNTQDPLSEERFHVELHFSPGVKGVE
# [1] = target: Akt^PH (human recombinant AKT1) (Homo sapiens, UniProt P31749); experiment: SPR ligand competition: Akt binding to vesicular PtdIns
# Akt^PH (human recombinant AKT1), sequence (P31749 5-108 limits assumed): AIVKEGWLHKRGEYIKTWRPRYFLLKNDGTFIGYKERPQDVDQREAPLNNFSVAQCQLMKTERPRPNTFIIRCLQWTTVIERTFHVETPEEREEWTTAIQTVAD
# SIN1^PH = SIN1^PH (Homo sapiens, UniProt Q9BPZ7); experiment: SPR ligand competition: SIN1^PH binding to vesicular PtdIns
# SIN1^PH, sequence (Q9BPZ7 358-522): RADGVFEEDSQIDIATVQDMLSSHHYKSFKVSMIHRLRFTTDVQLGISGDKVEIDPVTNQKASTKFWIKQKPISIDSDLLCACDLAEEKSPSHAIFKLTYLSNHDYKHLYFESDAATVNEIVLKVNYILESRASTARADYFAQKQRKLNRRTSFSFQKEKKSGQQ
# GRP1^PH = target: T2, GRP1^PH (Mus musculus, UniProt O08967); experiment: SPR ligand competition: GRP1^PH association with PtdIns; format: binding; details: Supplementary Figure S2
# T2 sequence (O08967 261-387 limits assumed): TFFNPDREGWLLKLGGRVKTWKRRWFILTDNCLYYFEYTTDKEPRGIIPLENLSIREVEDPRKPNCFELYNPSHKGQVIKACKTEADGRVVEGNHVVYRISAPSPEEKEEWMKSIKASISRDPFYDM
# How it was run: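 GRP1 PH domain expressed in E. coli BL21(DE3) at 37 °C in ampicillin LB, induced overnight at 25 °C with 1 mM IPTG at D600 0.6, lysed in imidazole-containing Hepes pH 8 buffer. SPR: protein injected at 5 μl/min over immobilized PtdIns(3,4,5)P3-containing lipid vesicles in 100 mM KCl, 10 mM NaH2PO4, 1 mM MgCl2, 25 mM Hepes pH 7.2. Signal corrected against control vesicles lacking the phosphoinositide.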
# NIH 3T3 cells = experiment: [3H]inositol lipid and inositol phosphate levels in NIH 3T3 cells by HPLC; format: cell-based
# How it was run: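 NIH 3T3 cells in DMEM with 10 % FBS and 1 mM pyruvate (37 °C, 5 % CO2), [3H]inositol-labelled, serum-starved 3 h in Hepes-buffered saline-glucose medium pH 7.4. Treatment: vehicle or PDGF for 5 min, or fresh medium with or without 0.2 M sorbitol. Reactions quenched; lipids or inositol phosphates extracted and quantified by HPLC as % of total. PDGF data: mean ± S.E.M., three experiments.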
# mouse embryo fibroblasts = details: 5 min stimulation with IGF-1, serum starved overnight; cited from earlier work
# [2] = 30 min hyperosmotic stress, 0.2 M sorbitol
IC50 (PBD1 of PPIP5K1) [µM],IC50 [1] [µM],IC50 (SIN1^PH) [µM],Compound,further results
43,45,> 100,O=P(O)(O)O[C@@H]1[C@@H](OP(=O)(O)O)[C@@H](OP(=O)(O)O)[C@@H](OP(=O)(O)OP(=O)(O)O)[C@H](OP(=O)(O)O)[C@H]1OP(=O)(O)O [1-InsP7],fold lower affinity for PBD1 than InsP6 and 5-InsP7 (PBD1 of PPIP5K1): 6–7 fold
5,7,3.7,O=P(O)(O)O[C@H]1[C@@H](OP(=O)(O)O)[C@H](OP(=O)(O)O)[C@@H](OP(=O)(O)OP(=O)(O)O)[C@H](OP(=O)(O)O)[C@H]1OP(=O)(O)O [5-InsP7],"inhibition of GRP1^PH association with PtdIns(3,4,5)P3, relative potency (GRP1^PH): only marginally more potent than InsP6"
32,> 50,> 100,"O=P(O)(O)O[C@@H]1[C@@H](OP(=O)(O)O)[C@H](OP(=O)(O)OP(=O)(O)O)[C@@H](OP(=O)(O)O)[C@H](OP(=O)(O)OP(=O)(O)O)[C@@H]1OP(=O)(O)O [InsP8, bis-diphosphoinositol tetrakisphosphate]",fold lower affinity for PBD1 than InsP6 and 5-InsP7 (PBD1 of PPIP5K1): 6–7 fold
,,,OC[C@@H](O)[C@@H](O)[C@H](O)[C@@H](O)CO [sorbitol],"elevation of PtdIns(3,4,5)P3 levels (NIH 3T3 cells; [2]): 4.5 fold; increase in InsP8 concentration (NIH 3T3 cells; [2]): 4.5 fold"
,,,IGF-1: insulin-like growth factor 1,increase in levels of InsP6 and InsP7 (mouse embryo fibroblasts): 2 fold
,,,PDGF,"increase in levels of PtdIns(3,4,5)P3 (NIH 3T3 cells; 5 min stimulation with 50 ng/ml PDGF, 3 h serum starved): 2 fold"

Compound,IC50 (PBD1 of PPIP5K1) [µM],IC50 [1] [µM],IC50 (SIN1^PH) [µM],further results
O=P(O)(O)O[C@H]1[C@H](OP(=O)(O)O)[C@@H](OP(=O)(O)O)[C@H](OP(=O)(O)O)[C@@H](OP(=O)(O)O)[C@H]1OP(=O)(O)O [InsP6],7,14,6,
